Experimental data published in PMC5656813 (Arthritis & Rheumatology (Hoboken, N.j.), 2017).

What was measured:
Type in all cases: in vivo, human
[1] = system: RA patients with an inadequate response to MTX; experiment: Study 2
Method in brief: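 Randomized, double-blind, placebo-controlled dose-ranging trial: 91 RA patients, 19 sites in 4 countries, 1:1:1:1:1 allocation. Patients had MTX for ≥12 weeks and a stable 7.5–25 mg/week dose for ≥4 weeks, continued throughout. Oral capsules once daily at 30, 75, 150 or 300 mg for 4 weeks. Read-outs: ACR responses, DAS28-CRP and HAQ DI change from baseline at week 4. Intent-to-treat population.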

[2] = system: RA patients; experiment: Studies 1 and 2, laboratory safety, hematology, vital signs, EKG
Method in brief: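 Both double-blind, placebo-controlled trials in RA patients on stable MTX. Oral capsules daily for 4 weeks, with 7–10-day follow-up: 200 mg once daily or 100 mg twice daily (study 1); 30, 75, 150 or 300 mg once daily (study 2). At every visit: AEs, vital signs, hematology, serum biochemistry, coagulation and urinalysis. EKG at baseline and follow-up, plus week 4 in study 1. Safety population, descriptive treatment-emergent AE summaries.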

[3] = Studies 1 and 2, steady‐state plasma PK of filgotinib and its major metabolite; details: for Cmax / Tmax / AUC: human, plasma, oral
Method in brief: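 RA patients on stable methotrexate took oral test compound or placebo capsules for 4 weeks: 200 mg once daily or 100 mg twice daily (study 1), or 30, 75, 150 or 300 mg once daily (study 2). In a subset (12 and 15 patients), plasma parent and major metabolite were sampled predose and 1, 2, 3, 5 and 8 h after the morning dose, at week 2 or 4. Descriptive statistics were calculated by dose.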

dose proportionality of PK ([3]; 30–300 mg range): essentially dose proportional | Cmax ([3]; 30 mg): 71.6 ng/mL | Tmax ([3]; 30 mg): 1 h | AUC ([3]; 30 mg, AUCtau of filgotinib, steady state, 30 mg once daily, study 2, arithmetic mean (coefficient of variation)): 1340 ng·h/mL | Cmax ([3]; 75 mg): 492 ng/mL | Cmax ([3]; 100 mg): 730 ng/mL | AUC ([3]; 100 mg, AUCtau of filgotinib, steady state, 100 mg twice daily, study 1, arithmetic mean (coefficient of variation)): 2470 ng·h/mL | Cmax ([3]; 150 mg): 1160 ng/mL | Tmax ([3]; 150 mg): 1 h | AUC ([3]; 150 mg, AUCtau of filgotinib, steady state, 150 mg once daily, study 2, arithmetic mean (coefficient of variation)): 6440 ng·h/mL | AUC ([3]; 150 mg, AUCtau, other 4 patients, 150 mg once daily, study 2): 4790 to 5290 ng·h/mL | Cmax ([3]; 200 mg): 1430 ng/mL | AUC ([3]; 200 mg, AUCtau of filgotinib, steady state, 200 mg once daily, study 1, arithmetic mean (coefficient of variation)): 5380 ng·h/mL | Cmax ([3]; 300 mg): 1340 ng/mL | AUC ([3]; 300 mg, AUCtau of filgotinib, steady state, 300 mg once daily, study 2, arithmetic mean (coefficient of variation)): 7710 ng·h/mL | time of dosing to attain steady state ([3]; in vivo): ≤ 2 days
SMILES: O=C(Nc1nc2cccc(-c3ccc(CN4CCS(=O)(=O)CC4)cc3)n2n1)C1CC1 [Filgotinib]
Patient's global assessment of disease activity, mean change from baseline at week 4 ([1]; 300 mg once daily, study 2): −25.85 0–10‐cm VAS | Physician's global assessment of disease activity, mean change from baseline at week 4 ([1]; 300 mg once daily, study 2): −29.20 0–10‐cm VAS | Remission rate (DAS28‐CRP <2.6) at week 4 ([1]; 300 mg once daily, study 2): 5 (25.0) no. (%) | SJC66, mean change from baseline at week 4 ([1]; 300 mg once daily, study 2): −8.48 | Serum CRP, mean change from baseline at week 4 ([1]; 300 mg once daily, study 2): -20.98 mg/L | TJC68, mean change from baseline at week 4 ([1]; 300 mg once daily, study 2): −14.68 | patients achieving an ACR20 response ([1]; study 2, 300 mg, week 4): 65% | Creatinine, mean change, day 28 ([2]; 30 mg once daily): 1.47 µmol/L | HDL cholesterol, mean change, day 28 ([2]; 30 mg once daily): 0.03 mmol/L | Hemoglobin, mean change, day 28 ([2]; 30 mg once daily): −0.3 gm/liter | LDL cholesterol, mean change, day 28 ([2]; 30 mg once daily): 0.25 mmol/L | Neutrophils, mean change, day 28 ([2]; 30 mg once daily): -6.5e+08 L⁻¹ | Platelets, mean change, day 28 ([2]; 30 mg once daily): -1.8e+10 L⁻¹ | Creatinine, mean change, day 28 ([2]; 75 mg once daily): 5.18 µmol/L | HDL cholesterol, mean change, day 28 ([2]; 75 mg once daily): 0.11 mmol/L | Hemoglobin, mean change, day 28 ([2]; 75 mg once daily): 2.0 gm/liter | LDL cholesterol, mean change, day 28 ([2]; 75 mg once daily): 0.14 mmol/L | Neutrophils, mean change, day 28 ([2]; 75 mg once daily): -7.4e+08 L⁻¹ | Platelets, mean change, day 28 ([2]; 75 mg once daily): -3.5e+10 L⁻¹ | Creatinine, mean change, day 28 ([2]; 100 mg twice daily): -6.98 µmol/L | HDL cholesterol, mean change, day 28 ([2]; 100 mg twice daily): 0.20 mmol/L | Hemoglobin, mean change, day 28 ([2]; 100 mg twice daily): 3.0 gm/liter | LDL cholesterol, mean change, day 28 ([2]; 100 mg twice daily): 0.07 mmol/L | Neutrophils, mean change, day 28 ([2]; 100 mg twice daily): -1.45e+09 L⁻¹ | Platelets, mean change, day 28 ([2]; 100 mg twice daily): -3.5e+10 L⁻¹ | Creatinine, mean change, day 28 ([2]; 150 mg once daily): 4.50 µmol/L | HDL cholesterol, mean change, day 28 ([2]; 150 mg once daily): 0.07 mmol/L | Hemoglobin, mean change, day 28 ([2]; 150 mg once daily): −1.0 gm/liter | LDL cholesterol, mean change, day 28 ([2]; 150 mg once daily): 0.01 mmol/L | Neutrophils, mean change, day 28 ([2]; 150 mg once daily): -1.37e+09 L⁻¹ | Platelets, mean change, day 28 ([2]; 150 mg once daily): -3.2e+10 L⁻¹ | increase in HDL at week 4 versus baseline ([2]; 200 mg): ~15% | Creatinine, mean change, day 28 ([2]; 200 mg once daily): 5.47 µmol/L | HDL cholesterol, mean change, day 28 ([2]; 200 mg once daily): 0.16 mmol/L | Hemoglobin, mean change, day 28 ([2]; 200 mg once daily): 7.8 gm/liter | LDL cholesterol, mean change, day 28 ([2]; 200 mg once daily): -0.25 mmol/L | Neutrophils, mean change, day 28 ([2]; 200 mg once daily): -1.21e+09 L⁻¹ | Platelets, mean change, day 28 ([2]; 200 mg once daily): -3.3e+10 L⁻¹ | increase in HDL at week 4 versus baseline ([2]; 300 mg): > 30% | Creatinine, mean change, day 28 ([2]; 300 mg once daily): 6.90 µmol/L | HDL cholesterol, mean change, day 28 ([2]; 300 mg once daily): 0.48 mmol/L | Hemoglobin, mean change, day 28 ([2]; 300 mg once daily): 4.4 gm/liter | LDL cholesterol, mean change, day 28 ([2]; 300 mg once daily): 0.37 mmol/L | Neutrophils, mean change, day 28 ([2]; 300 mg once daily): -1.13e+09 L⁻¹ | Platelets, mean change, day 28 ([2]; 300 mg once daily): -5.8e+10 L⁻¹ | decrease in neutrophils from baseline ([2]; doses of ≥75 mg): 14–24% | lymphocytes and lymphocyte subpopulations ([2]; during filgotinib treatment): unaffected | liver function tests (transaminases) ([2]; in vivo): lack of changes | neutropenia ([2]; in vivo): no neutropenia | reticulocytes ([2]; in vivo): absence of effects | vital signs values and EKG parameters ([2]; in vivo): No clinically relevant trends or changes
